# GRK2 inh – compounds blocking aptamer binding on GRK2 – biochemical, human GRK2, bead flow cytometry, HTS, primary screen | FAM-aptamer displacement from GRK2 | inhibition of aptamer binding, % at 10 µM | hit rate 0.59% among 330,000 | AID 488847, 2010;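 active = inhibition of aptamer binding above 40%, roughly 3 SD of noise, on plates passing a quality check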;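 note: median bead fluorescence of bound FAM aptamer so fluorescent compounds give negative values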
# Target sequence (P25098 whole entry, looked up): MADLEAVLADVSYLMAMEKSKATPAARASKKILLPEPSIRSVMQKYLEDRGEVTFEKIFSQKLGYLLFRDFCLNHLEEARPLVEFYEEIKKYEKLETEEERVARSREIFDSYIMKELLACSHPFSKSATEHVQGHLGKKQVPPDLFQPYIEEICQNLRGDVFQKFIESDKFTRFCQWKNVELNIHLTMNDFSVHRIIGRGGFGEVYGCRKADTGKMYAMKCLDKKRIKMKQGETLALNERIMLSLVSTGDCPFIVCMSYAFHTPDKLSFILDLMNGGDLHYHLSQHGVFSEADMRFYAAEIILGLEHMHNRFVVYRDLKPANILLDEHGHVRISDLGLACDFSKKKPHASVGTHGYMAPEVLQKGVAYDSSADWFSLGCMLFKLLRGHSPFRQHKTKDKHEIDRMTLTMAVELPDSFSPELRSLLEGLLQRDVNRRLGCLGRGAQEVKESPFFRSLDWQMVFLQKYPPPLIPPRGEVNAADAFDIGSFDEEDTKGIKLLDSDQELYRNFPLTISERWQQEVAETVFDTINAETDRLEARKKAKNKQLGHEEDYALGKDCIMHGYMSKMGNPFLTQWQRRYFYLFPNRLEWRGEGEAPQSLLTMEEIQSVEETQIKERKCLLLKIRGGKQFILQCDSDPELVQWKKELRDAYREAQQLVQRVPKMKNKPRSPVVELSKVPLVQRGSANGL
# SUMO1 PPI mod – modulators of SUMO1 protein-protein interactions, primary screen, biochemical, uHTS | Small ubiquitin-related modifier 1 (Homo sapiens), P63165 | SUMO1 binding to a labelled peptide, TR-FRET, 1 h | inhibition, % at 20 µM | hit rate 0.33% among 360,000 | AID 602429, 2012; in the data active = inhibition above about 37%
# STEP block – STEP phosphatase inhibitors, primary screen, biochemical, fluorescence intensity, uHTS; hit rate 0.25% among 360,000; recombinant STEP, OMFP fluorogenic substrate; Tyrosine-protein phosphatase non-receptor type 5 (Homo sapiens), P54829; AID 588621, 2011; inhibition, % at 20 µM;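 active = inhibition at 20 µM, scaled per plate between control wells, above about 37%, limit read from the data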;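 note: 0% = DMSO with enzyme and substrate and 100% = substrate only without enzyme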
#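 Measure: Control-normalized % inhibition with plate pattern correction | Test system: STEP phosphatase, cell-free reaction | Medium: pH 6.0 Bis-Tris with DTT and Tween 20 | Technique: Fluorescence, 480/540 nm | Times: Reaction 20 min, ambient temperature | Doses: Single compound dose of 20 µM, 1% DMSO final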
# LMPTP inh – LMPTP phosphatase inhibitors, primary screen, biochemical, fluorescence intensity, uHTS. recombinant LMPTP-A, OMFP fluorogenic substrate. inhibition, % at 20 µM. hit rate 0.22% among 360,000. AID 651560, 2012;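 active = compounds that cut the enzyme signal by at least half of the control window in the single-dose screen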;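 note: plate controls were DMSO wells with enzyme plus substrate for no effect and substrate without enzyme for full effect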
#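 test system = LMPTP-A | amount = 0.625 nM LMPTP-A final | reagent = fluorogenic phosphatase substrate OMFP at 400 µM final | incubation = 50 min at room temperature | benchmarks = no-enzyme low control, uninhibited high control | medium = Bis-Tris pH 6.0, DTT, detergent | signal = fluorescence intensity of OMFP turnover product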
# Scp1 inh – Scp-1 phosphatase inhibitors, primary screen, biochemical, colorimetric, uHTS; Carboxy-terminal domain RNA polymerase II polypeptide A small phosphatase 1 (Homo …; Recombinant Scp1, phosphopeptide, malachite green phosphate absorbance; inhibition, % at 20 µM; hit rate 0.88% among 340,000; AID 493091, 2011;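 active = inhibition above about 50% at 20 µM, limit read from the data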;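 note: plate controls were DMSO wells with enzyme for no effect and wells lacking enzyme for full effect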
#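 Material – SCP-1 phosphatase catalytic domain, residues 76-261 · Buffer or medium – Acidic Tris acetate buffer with magnesium and detergent · Also added – Phospho 17-mer peptide substrate · Compound – single 20 µM dose, 1% DMSO · Times – 45 min room-temperature reaction, 5 min colour, 30 min stabiliser · Technique – Phosphate-binding colour reagent, absorbance read at 630 nm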
# DNMT1 block – human DNMT1 methyltransferase inhibitors, primary screen, biochemical, molecular beacon, fluorescence, HinP1I cleavage, uHTS; DNA (cytosine-5)-methyltransferase 1 (Homo sapiens), P26358; inhibition (reported as % activation of signal), % at 10 µM; hit rate 0.83% among 360,000; AID 588458, 2011; in the data active = inhibition above about 50%
# Starred values were filed as active, the others as inactive; . = not tested or not shown; ! = not active in a repeat. Only some compounds are listed: those with a hit (about 2.2% of all), similar ones and a draw of the others.
SMILES,GRK2 inh,SUMO1 PPI mod,STEP block,LMPTP inh,Scp1 inh,DNMT1 block
COC(=O)c1sc(NC(=O)c2cc(-c3ccccc3)nc3ccccc23)c(C#N)c1C,0,4,91*,1,-9,-27
C=CCNc1nc2cc(-c3ccc(C(=O)N4CCOCC4)cc3)sc2c(=O)n1C,.,-27,-1,5,.,0
C=CCN(CC=C)S(=O)(=O)c1ccc(NC(=S)NC(=O)/C=C/c2ccccc2)cc1,0,63*,6,4,-5,3
COc1ccc(C(=O)C[N+]2(C)CCOCC2)cc1,0,3,-2,0,101*,-10
CCc1ccccc1CC1CN(Cc2ccccc2)Cc2ccccc2N1c1ccc(OC)cc1 (stereo unspecified),.,0,.,3,.,.
CCCCCCCCCCCCCCCC(O)C[N+](C)(C)CCO (stereo unspecified),.,-176,4,-3,82*,1
Cc1cc(C(=O)N/N=C/c2cc(Br)cc(Br)c2OC(=O)c2ccccc2)n[nH]1,2,.,.,.,.,.
N=C(N)c1ccc(OCCCCCOc2ccc(C(=N)N)cc2)cc1,0,-65,-3,58*,-9,20
COc1ccc(CNC(=O)C(C)OC(=O)c2cccc(N(C)C)c2)cc1 (stereo unspecified),1,0,1,3,-6,-2
O=C1[C@@H]2C(c3cccnc3)=NO[C@@H]2C(=O)N1c1ccc(Br)cc1,5,5,1,-1,-7,-8
Cc1cc(C(=O)N/N=C/c2cc(Br)cc(Br)c2OC(=O)c2cccc(F)c2)n[nH]1,2,7,1,65*,87*,35
O=[N+]([O-])c1ccc(/C=N/N=C/c2ccc([N+](=O)[O-])o2)o1,.,3,1,0,16,15
O=C1C=C(Nc2ccccc2C(=O)O)c2ccccc2C1=O,5,21,6,8,17,55*
FC(F)(F)c1cccc(Oc2cc(C(F)(F)F)nc(-c3ccccn3)n2)c1,0,54*,2,1,-10,1
Brc1ccc2nc(-c3ccco3)c(CC3CCCCC3)n2c1,.,23,4,19,.,69*
N#Cc1c(-c2ccco2)cc(-c2ccccc2)[nH]c1=O,2,18,2,8,9,42
CC(C)Oc1ccc(S(=O)(=O)N2CCOCC2)cc1NC(=O)CC1CCCC1,0,2,2,0,-10,-2
COc1ccc(/C=N/Nc2cc(C)nc3ccccc23)cc1,0,-54,4,62*,3,27
COc1ccc(Nc2cc(C)c3c(O)cccc3n2)cc1,0,-1,-3,79*,-4,-14
Cc1cc(-c2csc(NCc3ccccc3)n2)c(C)n1C,.,-1,7,16,9,75*
CC(C)(C)n1nnnc1C(c1ccccc1)N1CCN(c2ccc(C(F)(F)F)cn2)CC1 (stereo unspecified),.,5,.,2,.,.
CCCCNC(=O)C1(C)CCN1Cc1cc(C)ccc1C (stereo unspecified),.,1,0,-2,.,8
CCOP(=O)(OCC)C(NC(=O)C(F)(F)F)c1ccccc1 (stereo unspecified),64*,1,-6,-1,-2,1
COc1cccc(C(=O)N2CCC[C@@H]2C(=O)N2CCC[C@H]2C(=O)NCc2ccncc2)c1,.,-3,.,-1,.,.
CSc1nsc(/C=C/Nc2ccc(F)cc2F)c1C#N,98*,-5,5,1,-1,-29
SMILES,GRK2 inh,SUMO1 PPI mod,STEP block,LMPTP inh,Scp1 inh,DNMT1 block
COCCNC(=O)C1(C)CCCN(Cc2ccc(Cl)nc2)C1 (stereo unspecified),.,1,-4,-1,.,-1
CC(C)(C)c1ccc(CC(=O)N2CCC2(C)C(=O)NCc2cccs2)cc1 (stereo unspecified),.,3,-2,1,.,-1
C[N+]1(C2CCC3CCC2C3O)CCCC1 (stereo unspecified),0,6,-2,-2,6,4
CN1C(=O)CCS(=O)(=O)C1c1ccc(Cl)c(Cl)c1 (stereo unspecified),.,-2,1,-1,.,7
CCOc1ccc(N2C(=O)C3CCCN3C2=S)cc1 (stereo unspecified),2,0,-1,-1,-9,2
COCCN(C(=O)CSc1ccc2c(c1)OCCO2)c1c(N)n(CC(C)C)c(=O)[nH]c1=O,6,-5,-1,3,-4,0
Cc1nc2ccccc2c(=O)n1Cc1ccco1,0,7,4,-2,-8,-4
NC1=NC2(CCN(Cc3ccccc3)CC2)n2c(nc3ccccc32)N1,0,-4,2,49*,-7,3
COc1ccc(Cc2c(-c3ccccc3)nc3c4ccccc4ccn23)c(C)c1,.,2,3,3,.,-12
Cc1noc(C)c1NC(=O)N(C)C[C@@H]1Oc2ccc(NS(=O)(=O)c3c(C)noc3C)cc2C(=O)N([C@H](C)CO)C[C@H]1C,0,2,3,-1,14,12
CC(=O)Nc1ccc(C=NNc2nnc(NN=Cc3ccc(NC(C)=O)cc3)c3ccccc23)cc1,.,40*,19,3,1,-31
O=C(O)c1c2c(nc3ccc(S(=O)(=O)N4CCC(C(=O)NC5CCCCCC5)CC4)cc13)CCCC2,1,42*,1,1,32,3
O=C(O)c1cccc(Cn2c(Cl)c(/C=N/NC(=O)c3cc4ccccc4cc3O)sc2=O)c1,3,12,4,55*,34,23
N[C@@H](Cc1cc(I)c(Oc2ccc(O)c(I)c2)c(I)c1)C(=O)O,2,40*!,-3,32,27,77*!
Cc1cc(N2CCOCC2)ccc1/C=C1\NC(=O)N(CC(=O)Nc2ccc(F)cc2)C1=O,1,-14,0,1,1,-5
CC(C)CN(C(=O)COC(=O)c1cccs1)c1c(N)n(Cc2ccccc2)c(=O)[nH]c1=O,.,3,-1,1,.,5

# From PubChem
